According to article PMC7909006 (Clinical cancer research : an official journal of the …, 2020):

Legend:
[1] = system: serum cytokines (IL-10, IL-12p70, IL-6, MCP-1, M-CSF); assay: Pharmacodynamics: serum cytokine analysis, fold change from Day 1; assay type: in vivo, human
[2] = non-human primate model, nontumor setting; cited from earlier work
[3] = adults; cited from earlier work
[4] = Plasma pharmacokinetics, noncompartmental analysis; assay type: in vivo, human
Method in brief: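 Oral dosing once daily, BSA-based at 400, 600 or 800 mg/m2, rolling-six escalation. Peripheral blood sampled on C1 day 1 before dosing and at 0.5–24 h after, on day 15 before dosing and at 1–6 h after, and before dosing on day 16. Plasma assayed by validated LC-MS/MS (LLOQ 10 nmol/L). Cmax, Tmax, AUC and CL/F derived by noncompartmental analysis.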

[5] = system: circulating monocytes and regulatory T cells and TAMs; details: cited from earlier work
[6] = adult patients; cited from earlier work
[7] = Phase I safety and tolerability: adverse events; assay type: in vivo
[8] = Population PK modeling; design: species or system human; details: for RP2D based on body weight (population PK): exposure matched to adults receiving 800 mg daily
Method in brief: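 Nonlinear mixed-effects model: two compartments, sequential zero- and first-order absorption with lag time, linear elimination, and body weight as an allometric covariate on disposition parameters. Final-model estimates were used to simulate doses for ages 6–18 years that match steady-state exposure in adult TGCT patients given 800 mg daily.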

[9] = recurrent glioblastoma patients, plasma taken at time of surgery; cited from earlier work
[10] = system: PBMC; assay: Flow cytometric analysis of PBMC and lymphocyte subset analysis; assay type: in vivo, human
[11] = system: peripheral blood immune cells; assay: Pharmacodynamics: fold change in peripheral blood; assay type: in vivo, human; details: for Absolute Immature Granulocyte, Med. Fold Change (95% CI) from Day 1 / Immature granulocytes, Med. Fold Change (95% CI) from Day 1: N=9
Method in brief: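 Complete blood counts, including absolute monocyte count, were taken as safety labs before treatment, mid-C1, before C2–C9, then every other cycle and at end of therapy. Patients took the oral agent once daily on a continuous 28-day cycle, dosed by BSA at 400, 600 or 800 mg/m2.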

## FC(F)(F)c1ccc(CNc2ccc(Cc3c[nH]c4ncc(Cl)cc34)cn2)cn1 [Pexidartinib]
[1]; 14–15 Days from C1, N=12
  IL-6 serum, Med. Fold Change (95% CI) from Day 1: 0.91 (0.78, 1.34)
  IL-10 serum, Med. Fold Change (95% CI) from Day 1: 1.25 (1.11, 1.44)
  IL-12p70 serum, Med. Fold Change (95% CI) from Day 1: 0.92 (0.80, 1.25)
  M-CSF serum, Med. Fold Change (95% CI) from Day 1: 3.70 (2.31, 5.24)
  MCP-1 serum, Med. Fold Change (95% CI) from Day 1: 1.28 (1.01, 1.56)
[1]; 27–29 Days from C1, N=8
  IL-6 serum, Med. Fold Change (95% CI) from Day 1: 0.98 (0.64, 2.39)
  IL-10 serum, Med. Fold Change (95% CI) from Day 1: 1.22 (0.81, 1.30)
  IL-12p70 serum, Med. Fold Change (95% CI) from Day 1: 0.86 (0.66, 1.05)
  M-CSF serum, Med. Fold Change (95% CI) from Day 1: 4.52 (2.40, 13.3)
  MCP-1 serum, Med. Fold Change (95% CI) from Day 1: 1.27 (1.11, 1.54)
[1]; 400, 600, 800 mg/m^2 DLs
  Target inhibition (CSF1 levels elevated, AMC levels decreased): seen at all DLs
[2]
  Drug levels in the cerebral spinal fluid: low but detectable levels
[3]
  Median terminal half-life: 16.8 h
[4]; DL1 to DL3
  AUC0–24 dependence on dose: rose with increasing dose
  Cmax dependence on dose: rose with increasing dose
[4]; day 15 vs day 1, DL3 (n=3)
  Accumulation ratio, median: 1.22
[4]; first day of dosing
  Clearance from concentration x time curves: slow clearance
[4]; over three DLs
  PK dose linearity: linear
[5]
  Effect on immune cells in a preclinical model: decreases in circulating monocytes and regulatory T cells and TAMs
[6]
  Liver toxicity in adult trials: idiosyncratic, serious (grade 4–5) liver toxicity was observed in a small subset of patients
[7]; human, in vivo, 28 days
  Recommended phase II dose (RP2D), BSA based: 800 mg/m^2/day
[7]; in vivo
  Dose-limiting toxicities (DLT): No DLTs
[7]; in vivo, po
  Tolerability: well tolerated
[7]; up to 800 mg/m^2/dose
  Maximum tolerated dose (MTD): not reached
[8]; body weight < 30 kg
  RP2D based on body weight (population PK): 400 mg daily
[8]; body weight ≥ 30 & < 40 kg
  RP2D based on body weight (population PK): 600 mg daily
[8]; body weight ≥ 40 kg
  RP2D based on body weight (population PK): 800 mg daily
[8]; human, plasma, oral, 800 mg, Steady-state AUC, 5th to 95th percentile, adult TGCT patients receiving 800 mg daily
  AUC: 96 to 255 µg·h/mL
[9]
  Median ratio of tumor/plasma concentrations: 70%
[10]; C1
  Change in CD14dimCD16+ nonclassical, pro-inflammatory monocytes: No significant changes
[10]; C1 days 6–8, flow cytometry
  CD11b+ cells in PBMC, median fold change (95% CI): 0.47 (0.21, 1.31)
[10]; during C1
  Change in peripheral blood lymphocyte subset analysis: no notable changes
[11]; 6–8 Days from C1
  Absolute Immature Granulocyte, Med. Fold Change (95% CI) from Day 1: 0.50 (0.10, 1.00)
  Immature granulocytes, Med. Fold Change (95% CI) from Day 1: 0.50 (0.08, 0.67)
[11]; 6–8 Days from C1, N=10
  Absolute Eosinophil Count, Med. Fold Change (95% CI) from Day 1: 0.76 (0.50, 1.07)
  Eosinophils %, Med. Fold Change (95% CI) from Day 1: 0.78 (0.55, 1.04)
[11]; 6–8 Days from C1, N=12
  Absolute Basophil Count, Med. Fold Change (95% CI) from Day 1: 0.92 (0.50, 1.00)
  Basophils %, Med. Fold Change (95% CI) from Day 1: 0.95 (0.50, 1.13)
[11]; 6–8 Days from C1, N=13
  Absolute Lymphocyte Count, Med. Fold Change (95% CI) from Day 1: 0.97 (0.68, 1.20)
  Absolute Monocyte Count, Med. Fold Change (95% CI) from Day 1: 0.58 (0.35, 0.81)
  Absolute Neutrophil Count, Med. Fold Change (95% CI) from Day 1: 0.90 (0.77, 1.26)
  Hemoglobin (Hgb), Med. Fold Change (95% CI) from Day 1: 1.03 (0.97, 1.08)
  Lymphocytes %, Med. Fold Change (95% CI) from Day 1: 0.96 (0.81, 1.29)
  Monocytes %, Med. Fold Change (95% CI) from Day 1: 0.60 (0.40, 0.87)
  Neutrophils % + bands, Med. Fold Change (95% CI) from Day 1: 1.08 (0.96, 1.13)
  Platelet Count, Med. Fold Change (95% CI) from Day 1: 1.10 (0.84, 1.17)
  White blood cell (WBC), Med. Fold Change (95% CI) from Day 1: 0.89 (0.78, 1.07)
[11]; 14–16 Days from C1
  Absolute Immature Granulocyte, Med. Fold Change (95% CI) from Day 1: 0.50 (0.19, 1.00)
  Immature granulocytes, Med. Fold Change (95% CI) from Day 1: 0.46 (0.30, 0.67)
[11]; 14–16 Days from C1, N=11
  Absolute Basophil Count, Med. Fold Change (95% CI) from Day 1: 0.67 (0.50, 1.00)
  Absolute Eosinophil Count, Med. Fold Change (95% CI) from Day 1: 1.00 (0.81, 1.27)
  Basophils %, Med. Fold Change (95% CI) from Day 1: 0.83 (0.50, 1.13)
  Eosinophils %, Med. Fold Change (95% CI) from Day 1: 0.97 (0.92, 1.53)
[11]; 14–16 Days from C1, N=13
  Absolute Lymphocyte Count, Med. Fold Change (95% CI) from Day 1: 0.88 (0.73, 1.03)
  Absolute Monocyte Count, Med. Fold Change (95% CI) from Day 1: 0.56 (0.40, 0.89)
  Absolute Neutrophil Count, Med. Fold Change (95% CI) from Day 1: 0.96 (0.64, 1.15)
